In ChEMBL document CHEMBL4837188, “Identification of Novel Tricyclic Benzo[1,3]oxazinyloxazolidinones as Potent Antibacterial Agents with Excellent Pharmacokinetic Profiles against Drug-Resistant Pathogens” (J Med Chem, 2021):
In brackets after ≈: the same amount, converted by molar mass.

Assays:
Enterococcus faecium [1] = assay: Antibacterial activity against linezolid resistant Enterococcus faecium 13549 assessed as bacterial growth inhibition after 18 hrs by broth microdilution method; format: functional
Enterococcus = assay: Antibacterial activity against vancomycin resistant Enterococcus assessed as bacterial growth inhibition after 18 hrs by broth microdilution method; format: functional
[2] = Clearance in BALB/c mouse at 1 mg/kg, iv measured upto 24 hrs by LC-MS/MS analysis; format: ADME, organism-based; details: in vivo
Method in brief: (§1)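 Female BALB/c mice, 16−21 g, three per route. Oral dosing at 10 mg/kg as a 5 mg/mL suspension in 0.5% carboxymethyl cellulose. IV dosing at 1 mg/kg as a 1 mg/mL solution in 10% DMSO/50% PEG400/40% water. Blood sampled 15 min to 24 h after oral dosing and 5 min to 24 h after iv. LC/MS/MS quantification in ESI positive mode. Noncompartmental analysis; F = (AUCpo×dose_iv)/(AUCiv×dose_po)×100%.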

[3] = AUC (0 to t) in BALB/c mouse at 1 mg/kg, iv measured upto 24 hrs by LC-MS/MS analysis; format: ADME, organism-based; set-up: route intravenous, dose 1 mg/kg, time <=24; details: in vivo; method in brief: as §1
[4] = target: T1, Amine oxidase [flavin-containing] B (Homo sapiens, UniProt P27338); assay: Inhibition of MAO-B (unknown origin) using kynuramine as substrate preincubated for 5 mins with substrate followed by enzyme addition and measured after 15 mins by LC-MS/MS analysis
T1 sequence (P27338 whole entry): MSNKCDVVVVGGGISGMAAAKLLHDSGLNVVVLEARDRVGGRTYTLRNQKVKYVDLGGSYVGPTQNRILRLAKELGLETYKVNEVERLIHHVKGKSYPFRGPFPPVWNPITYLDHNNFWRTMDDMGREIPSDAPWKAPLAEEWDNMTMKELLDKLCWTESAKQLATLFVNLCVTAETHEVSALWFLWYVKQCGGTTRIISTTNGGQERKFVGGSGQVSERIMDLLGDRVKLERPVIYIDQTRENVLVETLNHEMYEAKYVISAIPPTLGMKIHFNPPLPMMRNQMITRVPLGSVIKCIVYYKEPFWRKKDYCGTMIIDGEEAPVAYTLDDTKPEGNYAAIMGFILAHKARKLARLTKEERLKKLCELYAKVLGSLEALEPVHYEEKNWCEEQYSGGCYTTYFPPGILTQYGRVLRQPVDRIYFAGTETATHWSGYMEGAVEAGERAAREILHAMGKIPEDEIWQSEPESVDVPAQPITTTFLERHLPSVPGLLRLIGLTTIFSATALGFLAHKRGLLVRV
Method in brief: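 Recombinant MAO-A (0.01 mg/mL working solution) or MAO-B (0.04 mg/mL working solution) in phosphate buffer. Kynuramine 40 μM working solution. Compound or DMSO preincubated with substrate for 5 min at 37 °C; enzyme then added and incubated 15 min at 37 °C. Reaction quenched. Product 4-hydroxyquinoline (printed as 4-hydroxyquinolinol) measured by LC−MS/MS. Six concentrations in 4-fold dilutions; IC50 from % inhibition versus vehicle.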

[5] = MRT (0 to infinity) in BALB/c mouse at 10 mg/kg, po measured upto 24 hrs by LC-MS/MS analysis; format: ADME, organism-based; details: in vivo; method in brief: as §1
Enterococcus faecalis [6] = assay: Antibacterial activity against Enterococcus faecalis ATCC 29212 assessed as bacterial growth inhibition after 18 hrs by broth microdilution method; format: functional
Method in brief: (§2)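 Broth microdilution in 96-well plates. Media: cation-adjusted Mueller−Hinton broth for S. aureus, brain heart infusion for VRE, Mueller−Hinton broth for the other strains. Incubated at 37 °C for 18 h, then A600 read. Percent growth inhibition calculated against 1% DMSO vehicle.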

[7] = test system: Mycobacterium tuberculosis; assay: Antitubercular activity against Mycobacterium tuberculosis H37Rv assessed as inhibition of bacterial growth incubated for 7 days by MABA; format: functional; details: Mycobacterium tuberculosis, H37Rv, 168 h, time 7 day; read-out: MIC
Method in brief: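 Microplate alamar blue assay. H37Rv or clinical isolates were grown to late log phase in 7H9 broth with glycerol, Tween 80 and ADC, then 2 × 10⁵ CFU added to two-fold dilutions. Final range 32–0.5 μg/mL, lowered to 2–0.016 μg/mL for active compounds. 37 °C, 7 days, then alamar blue 16 h. Fluorescence 530/590 nm. MIC is the lowest concentration giving ≥90% reduction; INH and RFP were controls.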

[8] = Metabolic stability in pooled human liver microsomes incubated for 30 mins by LC-MS analysis; format: ADME, Microsome; details: read-out: Stabilty
Method in brief: (§3)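 Microsomes from male CD-1 mouse or pooled human, 1 mg/mL protein in 0.05 M phosphate buffer pH 7.4. Compound at final 0.1 μM with DMSO cosolvent. Incubated at 37 °C with 1 mM NADPH, or with buffer in place of NADPH. Sampled at 0 and 30 min and quenched with acetonitrile. LC−MS measurement; substrate remaining at 30 min normalized to time zero.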

Enterococcus faecium [9] = assay: Antibacterial activity against Enterococcus faecium ATCC 49624 assessed as bacterial growth inhibition after 18 hrs by broth microdilution method; format: functional; method in brief: as §2
Staphylococcus aureus [10] = assay: Antibacterial activity against Staphylococcus aureus ATCC 29213 assessed as inhibition of bacterial growth incubated for 18 hrs by broth microdilution method; format: functional; method in brief: as §2
[11] = AUC (0 to t) in BALB/c mouse at 10 mg/kg, po measured upto 24 hrs by LC-MS/MS analysis; format: ADME, organism-based; set-up: route oral, dose 10 mg/kg, time <=24; details: in vivo; method in brief: as §1
[12] = Tmax in BALB/c mouse at 10 mg/kg, po measured upto 24 hrs by LC-MS/MS analysis; format: ADME, organism-based; details: in vivo; method in brief: as §1
[13] = AUC (0 to infinity) in BALB/c mouse at 10 mg/kg, po measured upto 24 hrs by LC-MS/MS analysis; format: ADME, organism-based; set-up: route oral, dose 10 mg/kg, time <=24; details: in vivo; method in brief: as §1
Vero = assay: Cytotoxicity against african green monkey Vero cells after 48 hrs by MTT assay; format: cell-based; details: Chlorocebus sabaeus
Method in brief: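 Vero cells grown in RPMI1640 with 10% FBS at 37 °C, 5% CO2. Cells diluted to 4 × 10⁵ cells/mL. Compounds given as three-fold serial dilutions, final 64−0.26 μg/mL, for 48 h at 37 °C. Monolayers washed with warm HBSS, then MTT added for 4 h. Absorbance read at 492 nm.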

Bacillus subtilis = assay: Antibacterial activity against Bacillus subtilis 168 assessed as inhibition of bacterial growth incubated for 18 hrs by broth microdilution method; format: functional; method in brief: as §2
Staphylococcus aureus [14] = assay: Antibacterial activity against vancomycin intermediate Staphylococcus aureus assessed as bacterial growth inhibition after 18 hrs by broth microdilution method; format: functional
Enterococcus faecalis [15] = assay: Antibacterial activity against linezolid resistant Enterococcus faecalis assessed as bacterial growth inhibition after 18 hrs by broth microdilution method; format: functional
[16] = test system: Staphylococcus epidermidis; assay: Antibacterial activity against methicillin resistant Staphylococcus epidermidis assessed as bacterial growth inhibition after 18 hrs by broth microdilution method; format: functional
Staphylococcus aureus [17] = assay: Antibacterial activity against methicillin resistant Staphylococcus aureus assessed as bacterial growth inhibition after 18 hrs by broth microdilution method; format: functional
[18] = Metabolic stability in CD-1 mouse liver microsomes assessed as substrate remaining in presence of NADPH incubated for 30 mins by LC-MS analysis; format: ADME, Microsome; details: read-out: Stabilty; method in brief: as §3
[19] = Elimination half life in BALB/c mouse at 1 mg/kg, iv measured upto 24 hrs by LC-MS/MS analysis; format: ADME, organism-based; details: in vivo, read-out: beta t1/2 (converted); method in brief: as §1
[20] = Oral bioavailability in BALB/c mouse at 10 mg/kg measured upto 24 hrs by LC-MS/MS analysis; format: ADME, organism-based; details: in vivo; method in brief: as §1

SMILES: CC(=O)NC[C@@H]1OC(=O)N2Cc3cc(-c4ccc(C#N)nc4)c(F)cc3O[C@@H]12
- MIC (Enterococcus faecium [1]): 2 µg/mL (≈ 5.23 µM)
- MIC (Enterococcus): 0.25 µg/mL (≈ 0.654 µM)
- clearance [2]: 2.71 mL/min/kg
- AUC(0-t) at 24 h [3]: 6080 ng·h/mL
- IC50 [4]: 6.07 µM
- MRT inf [5]: 5.86 h
- MIC (Enterococcus faecalis [6]): 0.5 µg/mL (≈ 1.31 µM)
- MIC [7]: 0.4 µg/mL (≈ 1.05 µM)
- remaining at 0.5 h [8]: 106%
- MIC (Enterococcus faecium [9]): 1 µg/mL (≈ 2.62 µM)
- MIC (Staphylococcus aureus [10]): 0.125 µg/mL (≈ 0.327 µM)
- AUC(0-t) at 24 h [11]: 77600 ng·h/mL
- Tmax [12]: 1.33 h
- AUC(0-inf) [13]: 78700 ng·h/mL
- IC50 (Vero): > 64 µg/mL
- MIC (Bacillus subtilis): 0.125 µg/mL (≈ 0.327 µM)
- MIC (Staphylococcus aureus [14]): 0.25 µg/mL (≈ 0.654 µM)
- MIC (Enterococcus faecalis [15]): 1 µg/mL (≈ 2.62 µM)
- MIC [16]: 1 µg/mL (≈ 2.62 µM)
- MIC (Staphylococcus aureus [17]): 0.25 µg/mL (≈ 0.654 µM)
- remaining at 0.5 h [18]: 95.5%
- half-life [19]: 4.08 h
- bioavailability [20]: 128%
